The record followed here is ChEMBL document CHEMBL3792357, “4,6-Diphenylpyridines as Promising Novel Anti-Influenza Agents Targeting the PA-PB1 Protein-Protein Interaction: Structure-Activity Relationships Exploration with the Aid of Molecular Modeling” (J Med Chem, 2016).

As a reminder, the IC50 is the concentration that inhibits the measured activity by half. A high value points to lower potency. The term CC50 denotes the concentration giving 50% cytotoxicity. Broadly, the EC50 is the concentration at which the effect is half-maximal.

The target in data set [1] is PA/PB1 (Influenza A virus (A/Puerto Rico/8/1934(H1N1)), UniProt P03431+P03433). Put plainly: Inhibition of Influenza A virus PR/8/34 6His-tagged PA (239 to 716 residues) interaction with GST-tagged PB1 (1 to 25 residues) expressed in Escherichia coli compound treated in DMEM serum-free medium measured after overnight incubation by ELISA. Put shortly:
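Same coated 6His-PA(239–716)/GST-PB1(1–25) ELISA (400 ng PA, 200 ng PB1 peptide; overnight room temperature; HRP anti-GST/TMB, OD 450), but GST-PB1 and compounds or DMSO are dissolved in serum-free DMEM instead of PBS. DMSO = 100% interaction; PB1(1–15)-Tat as positive control. IC50 from mean ± SD, ≥2 experiments in duplicate.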
In general terms: An ELISA detects its analyte on a solid surface through an enzyme-linked reagent.

Data set [2] in a line: Cytotoxicity against MDCK cells assessed as decrease in cell viability after 48 hrs by MTT assay. The data set is classed as cell-based, Canis lupus familiaris. Conditions: dog. The method, boiled down:
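MDCK cells at 5x10³/well exposed to 2-fold serial dilutions from 250 µM for 48 h. MTT (5 mg/mL) for 4 h at 37 °C, solubilisation 3 h, A620. DMSO wells = 100% viable; CC50 = concentration giving 50% viability loss. Mean ± SD, ≥3 independent experiments in duplicate.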
In general terms: Tetrazolium dyes change colour on reduction, which living cells bring about.

Data set [3] in a line: Selectivity index, ratio of CC50 for MDCK cells to EC50 for Influenza A virus PR/8/34 infected in MDCK cells. Conditions: dog, read-out: Ratio CC50/EC50. The data set is classed as toxicity, cell-based.
In a further data set the test system is Influenza A virus. As to the kind of experiment: Antiviral activity against Influenza A virus PR/8/34 infected in MDCK cells assessed as inhibition of plaque formation treated for 1 hr measured after 2 days by toluidine blue staining-based assay. The data set is classed as functional, organism-based. Conditions: A/Puerto Rico/8/1934(H1N1). Put shortly:
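MDCK confluent monolayers infected with PR8 (H1N1) at 40 PFU/well in DMEM with 1 µg/ml TPCK-trypsin, 0.14% BSA and compound, 1 h at 37 °C. Overlay of the same medium plus 1.2% Avicel and compound. After 2 days, fixed in 4% formaldehyde, stained with 0.1% toluidine blue and plaques counted. EC50 = 50% plaque inhibition. Ribavirin and oseltamivir as references. Mean ± SD, ≥3 independent experiments in duplicate.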

Data set [4] addresses PA/PB1 (Influenza A virus (A/Puerto Rico/8/1934(H1N1)), UniProt P03431+P03433). Put plainly: Inhibition of Influenza A virus PR/8/34 6His-tagged PA (239 to 716 residues) interaction with GST-tagged PB1 (1 to 25 residues) expressed in Escherichia coli compound treated in PBS buffer measured after overnight incubation by ELISA. The method, boiled down: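 Plates coated with 400 ng E. coli-expressed 6His-PA(239–716) for 3 h at 37 °C, then blocked with 2% BSA/PBS for 1 h. Then 200 ng GST-PB1(1–25) (GST as control) with compound or DMSO in PBS, overnight at room temperature. Detection with HRP anti-GST mAb and TMB, OD 450 nm. DMSO = 100% interaction; PB1(1–15)-Tat as reference. Mean ± SD, ≥3 experiments in duplicate.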

A short description of data set [5]: Cytotoxicity against HEK293T cells assessed as decrease in cell viability after 24 hrs by MTT assay. The class given is cell-based, HEK-293T. Conditions: human. Put shortly:
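HEK 293T cells at 2x10⁴/well exposed to 2-fold serial dilutions from 250 µM for 24 h. MTT (5 mg/mL) for 4 h at 37 °C, solubilisation 3 h, absorbance at 620 nm. DMSO wells set as 100% viability; CC50 = 50% viability decrease. Mean ± SD, ≥3 independent experiments in duplicate.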

The nature of data set [6]: Inhibition of Influenza A virus RdRp transfected in HEK293T cells at 24 hrs by dual luciferase reporter gene-based minireplicon assay. The class given is cell-based. Conditions: HEK-293T. The method, boiled down: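 HEK 293T seeded at 2x10⁵/well; 24 h later calcium-phosphate transfected with PB1, PB2, PA and NP plasmids (100 ng/well each), pPolI-Flu-ffLuc (50 ng/well) and pRL-SV40 normaliser (50 ng/well) with compound or DMSO. Medium with compound replaced at 4 h; firefly/Renilla luciferase read at 24 h. Ribavirin reference. Mean ± SD, ≥2 experiments in duplicate.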

The nature of data set [7]: Ratio of IC50 for Influenza A virus PR/8/34 6His-tagged PA (239 to 716 residues) interaction with GST-tagged PB1 (1 to 25 residues) to EC50 for Influenza A virus PR/8/34 infected in MDCK cells.

`CSCC[C@H](N)C(=O)N[C@@H](CC(=O)O)C(=O)N[C@H](C(=O)N[C@@H](CC(N)=O)C(=O)N1CCC[C@H]1C(=O)N[C@H](C(=O)N[C@@H](CC(C)C)C(=O)N[C@@H](CC(C)C)C(=O)N[C@@H](Cc1ccccc1)C(=O)N[C@@H](CC(C)C)C(=O)N[C@@H](CCCCN)C(=O)N[C@H](C(=O)N1CCC[C@H]1C(=O)N[C@@H](C)C(=O)N[C@@H](CCC(N)=O)C(=O)O)C(C)C)[C@@H](C)O)C(C)C`: the half-inhibitory concentration (IC50) in data set [1] worked out at 31.7 µM; in data set [4] it was 35.9 µM. Also, in data set [2], the CC50 at 48 h was above 250 µM. Besides, the selectivity ratio in data set [3] is above 5. In the data set on Influenza A virus, the EC50 turned out to be 49.7 µM. Also, the CC50 at 24 h in data set [5] was above 250 µM.

As to `Cc1cccc(NC(=O)CSc2nc(-c3ccccc3)cc(-c3ccccc3)c2C#N)c1`, the figures for the IC50 in data set [1] and in data set [4] were 35.2 µM and 175 µM, respectively. In data set [2], the 50% cytotoxic concentration (CC50) at 48 h was above 250 µM. The concentration for a half-maximal effect (EC50) in data set [6] was found to be 86.6 µM; in the data set on Influenza A virus, 9.2 µM. Further, the “Ratio IC50/EC50” value in data set [7] came to 19. The selectivity ratio in data set [3] is above 27.2. For the same compound, the CC50 at 24 h in data set [5] was above 250 µM.

Turning to `Cc1cccc(NC(=O)CSc2nccc(-c3ccccc3)c2C#N)c1`, in data set [2], the cytotoxic concentration (CC50) at 48 h came out at 41.5 µM. Further, the EC50 with Influenza A virus was above 10 µM. The IC50 in data set [4] is above 200 µM. Also, the 50% cytotoxic concentration (CC50) at 24 h in data set [5] worked out at 180 µM.

Consider `Cc1cccc(NC(=O)CSc2nc(-c3ccccc3)ccc2C#N)c1`, for which the half-maximal cytotoxic concentration (CC50) at 48 h in data set [2] was found to be 7.1 µM. Further, the concentration giving a half-maximal response (EC50) in the data set with Influenza A virus is above 10 µM. The compound further had an IC50 in data set [4] above 200 µM. For the same compound, the CC50 at 24 h in data set [5] came out at 32 µM.

Regarding `Cc1cccc(NC(=O)CSc2nc(-c3ccc(C(F)(F)F)cc3)cc(-c3ccc(C(F)(F)F)cc3)n2)c1`, the IC50 in data set [1] was 64.5 µM; in data set [4], above 200 µM. Besides, in data set [2], the CC50 at 48 h was above 250 µM. For the same compound, the values for the concentration giving a half-maximal response (EC50) (in data set [6]; with Influenza A virus) were 22 µM and 26.5 µM, respectively. Further, the selectivity ratio in data set [3] is above 9.4. Moreover, the CC50 at 24 h in data set [5] is above 250 µM.

For the compound `Cc1cccc(NC(=O)CCCSc2nc(-c3ccccc3)cc(-c3ccccc3)c2C#N)c1`, the 50% inhibitory concentration (IC50) in data set [1] turned out to be 145 µM; in data set [4] it was 140 µM. For the same compound, the CC50 at 48 h in data set [2] amounted to 41.5 µM. For the same compound, the selectivity ratio in data set [3] was found to be 5.1. Also, in the data set with Influenza A virus, the EC50 stood at 8.2 µM. Moreover, the CC50 at 24 h in data set [5] worked out at 95.6 µM.

`CSc1nc(-c2ccccc2)cc(-c2ccccc2)c1C#N`: in data set [2], the cytotoxic concentration (CC50) at 48 h turned out to be 125 µM. The half-maximal effective concentration (EC50) in the data set with Influenza A virus was above 50 µM. Besides, in data set [4], the concentration for half-maximal inhibition (IC50) was determined as 195 µM. In addition, in data set [5], the CC50 at 24 h stood at 144 µM.

`Cc1cccc(NC(=O)COc2nc(-c3ccccc3)cc(-c3ccccc3)c2C#N)c1`: in data set [2], the cytotoxic concentration (CC50) at 48 h is above 250 µM. The selectivity ratio in data set [3] was above 2.7. Moreover, in the data set with Influenza A virus, the half-maximal effective concentration (EC50) amounted to 93.9 µM. Also, the IC50 in data set [4] is above 200 µM. In data set [5], the cytotoxic concentration (CC50) at 24 h was above 250 µM.

For `N#Cc1cnc(-c2ccccc2)cc1-c1ccccc1`, in data set [2], the cytotoxic concentration (CC50) at 48 h amounted to 105 µM. In addition, in data set [3], the selectivity ratio worked out at 2.3. The EC50 in the data set with Influenza A virus came out at 45.1 µM. The IC50 in data set [4] was 116 µM. The CC50 at 24 h in data set [5] was above 250 µM.

Consider `Cc1cccc(NC(=O)CCc2nc(-c3ccccc3)cc(-c3ccccc3)c2C#N)c1`, for which the CC50 at 48 h in data set [2] is above 250 µM. The EC50 in the data set on Influenza A virus was above 100 µM. The IC50 in data set [4] was above 200 µM. Moreover, the CC50 at 24 h in data set [5] was 140 µM.

For the compound `Cc1cccc(NC(=O)CCSc2nc(-c3ccccc3)cc(-c3ccccc3)c2C#N)c1`, the CC50 at 48 h in data set [2] turned out to be 13.9 µM. The half-maximal effective concentration (EC50) with Influenza A virus is above 10 µM. In data set [4], this compound came in with an IC50 of 122 µM. Moreover, the CC50 at 24 h in data set [5] was found to be 150 µM.

As for `Cc1cccc(NC(=O)CSc2cc(-c3ccccc3)cc(-c3ccccc3)n2)c1`, the half-maximal inhibitory concentration (IC50) in data set [1] was found to be 40.5 µM; in data set [4] it was 52.6 µM. For the same compound, in data set [2], the CC50 at 48 h amounted to 150 µM. Also, the EC50 stood at 30.8 µM in data set [6] and 7.3 µM in the data set with Influenza A virus. For the same compound, in data set [3], the selectivity ratio came to 20.5. Also, the cytotoxic concentration (CC50) at 24 h in data set [5] was above 250 µM.

In the case of `N#Cc1c(-c2ccccc2)cc(-c2ccccc2)nc1SCC(=O)N1CCOCC1`, in data set [2], the CC50 at 48 h is above 250 µM. Moreover, the selectivity ratio in data set [3] was above 2.5. In addition, in the data set on Influenza A virus, the 50% effective concentration (EC50) was 100 µM. The IC50 in data set [4] stood at 177 µM. Besides, in data set [5], the 50% cytotoxic concentration (CC50) at 24 h was 184 µM.

For `Cc1cccc(NC(=O)CSc2nc(-c3ccccc3)cc(-c3ccccc3)n2)c1`, the half-inhibitory concentration (IC50) in data set [1] is 113 µM; in data set [4], 165 µM. Besides, the CC50 at 48 h in data set [2] came out at 10.1 µM. Also, the “Ratio IC50/EC50” value in data set [7] is on record as 47. The selectivity ratio in data set [3] turned out to be 2.9. The 50% effective concentration (EC50) with Influenza A virus came out at 3.5 µM. Moreover, in data set [5], the 50% cytotoxic concentration (CC50) at 24 h stood at 22.3 µM.

Consider `Cc1cccc(NC(=O)CNc2nc(-c3ccccc3)cc(-c3ccccc3)c2C#N)c1`, for which the 50% inhibitory concentration (IC50) in data set [1] and in data set [4] was above 200 µM each time. The CC50 at 48 h in data set [2] was above 250 µM. The EC50 in data set [6] was determined as 46.3 µM; in the data set with Influenza A virus, 28.6 µM. Besides, the selectivity ratio in data set [3] is above 8.7. Further, the CC50 at 24 h in data set [5] is above 250 µM.

On to `Cc1cccc(NC(=O)/C=C/c2nc(-c3ccccc3)cc(-c3ccccc3)c2C#N)c1`, for which, in data set [2], the CC50 at 48 h was above 250 µM. The selectivity ratio in data set [3] was above 3.5. The EC50 with Influenza A virus was 70.7 µM. The compound further came in with an IC50 in data set [4] of 190 µM. Also, the CC50 at 24 h in data set [5] is above 250 µM.

As to `CCOC(=O)C1=C[C@@H](OC(CC)CC)[C@H](NC(C)=O)[C@@H](N)C1` [OSELTAMIVIR], in data set [2], the half-maximal cytotoxic concentration (CC50) at 48 h was above 250 µM. For the same compound, in data set [3], the selectivity ratio is above 16000. Besides, the concentration for a half-maximal effect (EC50) in the data set with Influenza A virus is 0.015 µM. The half-maximal cytotoxic concentration (CC50) at 24 h in data set [5] was above 250 µM.

In the case of `NC(=O)c1ncn([C@@H]2O[C@H](CO)[C@@H](O)[C@H]2O)n1` [RIBAVIRIN], in data set [2], the cytotoxic concentration (CC50) at 48 h was above 250 µM. In addition, the EC50 in data set [6] came to 23.8 µM; in the data set on Influenza A virus, 12.8 µM. Moreover, the selectivity ratio in data set [3] is above 19.5. For the same compound, the CC50 at 24 h in data set [5] is above 250 µM.
